ChEMBL document CHEMBL4513216, “Probing the Open Global Health Chemical Diversity Library for Multistage-Active Starting Points for Next-Generation Antimalarials” (ACS Infect Dis, 2020)

Experiment: Toxicity liver stage against HepG2, at 10uM
Format: cell-based
Design: test concentration 10 uM, cell line HepG2-A16-CD81EGFP
Conditions: human, HepG2-A16-CD81EGFP cells; read-out: INHIBITION
How it was run: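 Uninfected HepG2-A16-CD81EGFP cells, 3 × 10^3 per well, 1536-well, plated on prespotted compound at 10 μM final, parasite-free screening media added to match infected plates; puromycin 10 μM positive, DMSO 0.5% negative; run in parallel with 48 h PbLuc assay at 37 °C, 5% CO2; viability by CellTiter-Glo luminescence, normalized to controls.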

Row | Structure (SMILES) | cytotoxicity at 10 µM [%]
1 | Cc1cnn(CCNCc2c(C(C)C)nn(C)c2Cl)c1 | -14
2 | CC(C)CNC[C@H]1O[C@H](Cc2cc(-c3ccccn3)on2)CC[C@@H]1O | -0.238
3 | Cc1nnc(CN(Cc2ccco2)Cc2cccc3c2OCO3)n1C | -0.535
4 | CCc1ccc(-c2nn3c(nc2=O)-c2ccccc2NC3C(=O)O)cc1 (configuration not stated) | 11.2
5 | Cc1cnc(C)c(Oc2ccc(CN3CCCC3)cc2Cl)n1 | -1.37
6 | Cn1ccc(C(=O)N2CCOC(c3ccccc3)C2)cc1=O (configuration not stated) | -0.944
7 | Cc1nc(C)n(CC2CCCN(Cc3cccc(C#N)c3)C2)n1 (configuration not stated) | -16
8 | CC(C)c1cc(NC(=O)c2cccnc2)[nH]n1 | -4.24
9 | CN(Cc1ccncc1)C1COC2(CCN(Cc3cccs3)CC2)C1 (configuration not stated) | -0.931
10 | CN(C)Cc1nnc(C2CCN(c3ncccn3)CC2)n1C1CC1 | -1.26
11 | Cn1ccnc1C(NCc1ccc(Br)cc1)c1ccccc1 (configuration not stated) | -6.39
12 | Cc1cc(CN(C)C(=O)C2CCC(=O)N(CC3CCCCC3)C2)n[nH]1 (configuration not stated) | 1.85
13 | CN(CCC(F)(F)F)Cc1nc2ccccc2c(=O)[nH]1 | -5.61
14 | O=C(O)c1cc(-c2ccncc2)cc(S(=O)(=O)N2CCSCC2)c1 | 3.26
15 | COc1ccc(CCC(=O)N(C)Cc2c(C)nn(C)c2C)cc1 | -0.734
16 | CNC(=O)c1cc2c(nc1N(C)C)CCN(c1ncc(C)cn1)CC2 | -119
17 | Cc1ccc(-c2nnc(CNCCn3cc(C)cn3)o2)cc1 | -12.1
18 | Cc1noc(C2CCCCN2C(=O)NC2CCCC2)n1 (configuration not stated) | 2.4
19 | CCCc1noc(CN2CCCC2c2c(C)nn(C)c2OC)n1 (configuration not stated) | 9.94
20 | Cc1nn(C)cc1C(=O)N1CCCC(n2cncn2)C1 (configuration not stated) | -3.27
21 | CCCc1noc(CN2CCC(c3ccnn3CCO)CC2)n1 | -19.9
22 | COCCN1CCCC(O)(CN2CCCN(c3ncccn3)CC2)C1=O (configuration not stated) | -3.95
23 | CN(C)C(=O)CN1CCN(C(=O)C2CSc3ccccc3O2)CC1 (configuration not stated) | 1.84

Row | Structure (SMILES) | cytotoxicity at 10 µM [%]
24 | Cc1nc(CN(C)C2CCN(CCC(=O)N3CCOCC3)C2)no1 (configuration not stated) | -0.945
25 | CC(C)C(NC(=O)c1nc(N2CCOCC2)ncc1Cl)c1cccs1 (configuration not stated) | -44.3
26 | Cc1noc(C2CCN(C(=O)c3cc(Cl)c(Cl)n3C)CC2)n1 | 10.7
27 | CC(C(=O)N1CCCC1)N1CCC(c2nccn2Cc2cscn2)CC1 (configuration not stated) | 2.79
28 | COc1ccc(CN(C(=O)C2CCCOC2)c2ccncc2)cc1 (configuration not stated) | 6.35
29 | Cc1cc(CN2CCC(CNS(=O)(=O)c3ccc(C)s3)CC2)c(C)o1 | 3.39
30 | CC(c1ccco1)N(C)C(=O)NCCOc1ccc(C#N)cc1 (configuration not stated) | -2.98
31 | c1cncc(CN2CCCn3nnc(CN4CCCC4)c3C2)c1 | 4.78
32 | CC(C)c1sc(Br)nc1C(=O)NCc1cccnc1 | 3.06
33 | O=S1(=O)CCC(c2nnc(-c3cnc4onc(C5CC5)c4c3)o2)C1 (configuration not stated) | 5.89
34 | CCOC1COC2(CCN(c3ccccn3)CC2)C1 (configuration not stated) | 3.77
35 | Cc1cccc2c1OCCC2NCc1c(C)nn(C)c1N(C)C (configuration not stated) | -5.72
36 | CCOC(=O)N1C[C@@H]2CC[C@H]1CN(Cc1ccccc1)C2 | 2.7
37 | Cc1ccc(CC(=O)N2CCCCC2Cn2cccn2)cn1 (configuration not stated) | -130
38 | CCOCCC(=O)Nc1cc(C)cnc1OC | 18.9
39 | COc1ncc(Cl)c(NCc2ccc(C(=O)N(C)C)cc2)n1 | 9.95
40 | C[C@@H]1CN(C(=O)c2ccccc2F)C[C@]12CCN(CCN(C)C)C2=O | 3
41 | Cc1[nH]c2c(C)ccc(C)c2c1CC(=O)NCCCNc1cccnc1 | 0.0773
42 | Cc1ccnc(NC(=O)C2CCN(CCCn3ccnc3)CC2)c1 | -57.9
43 | COc1ccc(-n2c(SCC(=O)O)nnc2-c2cn[nH]c2)cc1 | -4.59
44 | CCc1csc(C2CCCN(C(=O)COc3cc(C)on3)C2)n1 (configuration not stated) | -9.71
45 | O[C@@H]1C[C@H]2CN(Cc3ccccc3Cl)[C@H](Cc3ccccc3)CN2C1 | -2.51
46 | CSCCCN1C[C@H](NC(=O)c2cnn(C)c2)[C@@H](C2CC2)C1 | 4.43

Row | Structure (SMILES) | cytotoxicity at 10 µM [%]
47 | CC(C)N1CCCC2(CCN(C(=O)CCCn3cncn3)C2)C1=O (configuration not stated) | -11.1
48 | c1ncn(Cc2ccc(CNCc3ccc4c(c3)OCCO4)cc2)n1 | -1.66
49 | CN(C1CCN(c2ccccn2)CC1)S(=O)(=O)c1cccc(F)c1 | 10.8
50 | COC(C)(CNS(=O)(=O)c1cccnc1)c1ccccc1F (configuration not stated) | -0.403
51 | O=C(Cc1cccnc1)NCCS(=O)(=O)c1ccccc1F | 6.72
52 | O=S(=O)(c1ccccc1F)N1CCCC(c2nccs2)C1 (configuration not stated) | -11
53 | O=c1cc(C2CCNCC2)nc(Cc2cccc(Cl)c2)[nH]1 | -0.869
54 | CCC1(CO)CCCN(C(=O)c2ccc(N3CCN(C)CC3)cc2)C1 (configuration not stated) | -4.71
55 | CN1CCN(C2CCN(CCOc3cccc(F)c3)CC2)C1=O | -2.45
56 | Clc1snnc1CN1CCCC1Cn1cncn1 (configuration not stated) | -20.7
57 | CC(=O)NCCNCC1(O)CCCN(CCC2CCCCC2)C1=O (configuration not stated) | 6.27
58 | Cc1nc(CN2CCC3(CCCN(Cc4cnn(C)c4)C3)C2=O)cs1 (configuration not stated) | -5.74
59 | Cn1cccc1C(=O)N1CCC2(CCCN2S(C)(=O)=O)CC1 | 5.13
60 | CCC(CN1CCCC1)n1cncc1-c1cnn(-c2ccccc2)c1 (configuration not stated) | 5.87
61 | COc1ccnc(N2CCN(C(=O)CCc3cnn(C)c3)CC2)n1 | 8.72
62 | CCn1ncc2[nH]c(-c3ccc(OC)c(COC)c3)nc21 | 6.34
63 | CCN1CCC2(CC1)NC(=O)c1cc(Br)ccc1-n1nnnc12 | 1.47
64 | COc1ccccc1CC(=O)NS(=O)(=O)c1ccc(C(N)=O)cc1 | -5.2
65 | COc1ccnc(NCc2ccccc2Cn2cccn2)n1 | -0.81
66 | O=C(c1cc[nH]n1)N1CCCC1c1cc(Nc2ccccn2)n[nH]1 (configuration not stated) | -13.8
67 | Cn1cc(CN2CCC3(CC2)CCN(Cc2ccccn2)CC3)cn1 | 9.84
68 | COc1ccc2c(c1)C(C(=O)N(C)CCc1scnc1C)CC(=O)N2 (configuration not stated) | -42.3
69 | COc1ccc(C(=O)N2CCC(C3CCN(c4ncccn4)CC3)C2)o1 (configuration not stated) | -12.5

Row | Structure (SMILES) | cytotoxicity at 10 µM [%]
70 | Cc1nsc(N2CCN(CC(=O)NCc3cccnc3)CC2)n1 | -4.52
71 | CN(C)S(=O)(=O)N1C[C@@H]2C[C@H](C(=O)NCc3ccccc3)[C@H](C1)O2 | 4.09
72 | Cn1ccnc1CN1CCC2(CC1)CCN(c1cncnc1)C2=O | -65
73 | COc1cc(N2CCC3(CCN(C(=O)c4cccnc4)CC3)C2)ncn1 | -130
74 | CCOc1ncccc1NC(=O)NCC(C)O (configuration not stated) | -5.68
75 | CCN(Cc1cnn(C)c1)C(=O)c1cc2ccccc2c(=O)[nH]1 | -7.94
76 | O=C(CCn1cccn1)N1CCC(c2nnc(-c3ccsc3)o2)CC1 | 4.25
77 | Cc1cc(NC(=O)CNc2cccc(OC(F)F)c2C)n(C)n1 | 9.47
78 | CC(C)c1nnc2n1CCN(C(=O)Cc1csc(C(C)(C)C)n1)C2 | -4.54
79 | Cc1nc(CN2C(=O)COC3(CCN(CC4CC4)CC3)C2C)cs1 (configuration not stated) | -131
80 | CCCNCC1(O)CCCN(Cc2cccc(C)c2)C1=O (configuration not stated) | -19.7
81 | Cn1ncc(N2CCOC(CCNC(=O)NC(C)(C)C)C2)cc1=O (configuration not stated) | 22.6
82 | Cc1cc(C(=O)NCc2cc(C)oc2C)no1 | -9.98
83 | CCOc1ccc(CNC(=O)c2cnc(OC)nc2)cc1 | -0.121
84 | Cc1ccc2cc(C3(O)CCN(C(=O)CSC(C)C)CC3)ccc2n1 | 22
85 | CN(CC1CCOC1)c1ncc(Br)cn1 (configuration not stated) | 4.23
86 | Cc1nc(C(C)NCc2cc(O)c3cccc(F)c3n2)cs1 (configuration not stated) | 8.33
87 | Cn1ccc(C(=O)NCc2ccc(CN3CCCC3)cc2)cc1=O | -13.5
88 | Cc1cccc(-c2noc([C@@H]3C[C@@H](O)CN3Cc3ccc(CO)o3)n2)c1 | 7.38
89 | CCC(C)c1noc(C2CCN(C(=O)Cn3nc(C)cc3C)CC2)n1 (configuration not stated) | 6.58
90 | CC(C)N1CCCCC1c1nc(N(C)C)ncc1I (configuration not stated) | -3
91 | Cc1cc(NC(=O)NCC(C(C)C)N2CCOCC2)n(C)n1 (configuration not stated) | -17.2
92 | Cc1cc(-n2cncn2)ccc1C(=O)N(CC(F)(F)F)C(C)C | -3.72

Row | Structure (SMILES) | cytotoxicity at 10 µM [%]
93 | O=C(NCCn1cccc1)C1CCN(C2CCCCC2)CC1 | -0.467
94 | CCOC(=O)CN(C)C1CCc2ccccc21 (configuration not stated) | 0.367
95 | Cc1nc(CN(C)C2CCN(Cc3ccc4c(c3)CCC4)C2)no1 (configuration not stated) | -18.2
96 | Cc1noc(C)c1CN1CCc2c(CNc3nccs3)n[nH]c2C1 | 5.28
97 | Cn1cnc(CNC(=O)c2ccccc2-n2cc(CN)cn2)c1 | -16.9
98 | CN(C)C(=O)CN1C(=O)CCC12CCN(Cc1cccn1C)CC2 | 6.45
99 | CNCC[C@H]1CC(C)(C)Oc2ccc(OCC3CC3)cc21 | -9.44
100 | CCC(CC)c1cc(CNC(=O)N2CCC(n3cncn3)CC2)on1 | -4.16
101 | COCCN(Cc1ccccc1C)c1nc(C)nc2oc(C)nc12 | -51.8
102 | CC(NC(=O)c1csnn1)c1ccc(OCC2CC2)c(F)c1 (configuration not stated) | -1
103 | COC(=O)CCCNC(=O)c1cc(COc2cncc(Cl)c2)on1 | 8.23
104 | CCCNC(=O)CN1CCC(NC(=O)c2cc(CC)ccc2O)CC1 | 1.93
105 | CCn1cc(CN(C)C(=O)c2cc(C(F)(F)F)n(C)n2)cn1 | 10.4
106 | Cc1cc(C)n(CC2CCN(CC(O)Cn3cccn3)CC2)n1 (configuration not stated) | -5.58
107 | CCOC(=O)C1CCN(c2cc(C(=O)N3CCOCC3)nc(C)n2)CC1 | -1.07
108 | COCc1nnc(-c2cccc(C(=O)N(C)CC(C)(C)C)c2)o1 | -11.1
109 | CN1CCC(CN(C)C(=O)c2cc(C3CCCN3C)ccn2)CC1 (configuration not stated) | -28.3
110 | Cn1cc(-c2ccnc(NCC3CC3)n2)cn1 | -134
111 | Cc1nccn1[C@@H]1CC[C@@H](NC(=O)CCCn2cncn2)[C@H]1O | 6.17
112 | c1ccc(-c2ncc(CNC3CCc4ncnn4C3)cn2)cc1 (configuration not stated) | -0.722
